Assay type in all cases: functional
Experiment [1] deals with Mus musculus. The experiment is described as follows: The compound was tested for increase in life span for mice implanted intraperitoneally with P-388/FU Leukemia cell line at 67 mg/kg. Particulars: P388, ip, route intraperitoneal. Summed up: (§1)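 Male BDF1 mice, six per group, implanted ip with 1×10^6 P-388/0 or P-388/FU cells on day 0. Dosed ip daily for 5 days from 24 h post-implant, in saline or Emulphor 620 vehicle. Mice observed until death. %ILS = (T/C − 1)×100, from median survival of treated mice (T) versus saline-treated controls (C).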

Experiment [2] has as its system Mus musculus. The experiment is described as follows: The compound was tested for change in weight for mice implanted intraperitoneally with P-388/FU Leukemia cell line at 150 mg/kg. Particulars: route intraperitoneal. The method in brief: (§2)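 Male BDF1 mice inoculated ip on day 0 with 1 × 10^6 leukemia cells (six mice per group, average weight 22 g). Dosing ip once daily for 5 consecutive days starting 24 h after implantation. Fluoropyrimidine references in 0.9% saline; prodrugs formulated with Emulphor 620; vehicle controls 0.2 mL. Percent body weight change recorded per group.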

Experiment [3] concerns Mus musculus. In words: The compound was tested for change in weight for mice implanted intraperitoneally with P-388/0 Leukemia cell line at 150 mg/kg. Particulars: route intraperitoneal. Summed up: as §2
Experiment [4] concerns Mus musculus. The experiment is described as follows: The compound was tested for mean survival time for 15 mice implanted Intraperitoneally with P-388/FU Leukemia cell line at 100 mg/kg. Particulars: route intraperitoneal. The method in brief:
(§3)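 P-388/0 or P-388/FU cells (1×10^6) implanted ip into male BDF1 mice on day 0. Dosing was ip, daily for 5 consecutive days beginning 24 h later, in saline or Emulphor 620 vehicle. Six mice per treated group. Animals followed to death and median survival time recorded in days. The control group had 15 mice.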

Experiment [5] deals with Mus musculus. The experiment is described as follows: The compound was tested for mean survival time for 15 mice implanted Intraperitoneally with P-388/0 Leukemia cell line at 150 mg/kg. Particulars: route intraperitoneal. The method in brief:
as §3

In experiment [6] the test system is Mus musculus. The experiment is described as follows: The compound was tested for increase in life span for mice implanted intraperitoneally with P-388/0 Leukemia cell line at 67 mg/kg. Particulars: P388, ip, route intraperitoneal. Summed up: as §1
Experiment [7] relates to Mus musculus. The experiment is described as follows: The compound was tested for increase in life span for mice implanted intraperitoneally with P-388/FU Leukemia cell line at 100 mg/kg. Particulars: P388, ip, route intraperitoneal. The method in brief: as §1
Experiment [8] concerns Mus musculus. In words: The compound was tested for mean survival time for 15 mice implanted Intraperitoneally with P-388/0 Leukemia cell line at 100 mg/kg. Particulars: route intraperitoneal. The method in brief: as §3
Experiment [9] deals with Mus musculus. The experiment is described as follows: The compound was tested for change in weight for mice implanted intraperitoneally with P-388/FU Leukemia cell line at 100 mg/kg. Particulars: route intraperitoneal. The method in brief:
as §2

The test system of experiment [10] is Mus musculus. In words: The compound was tested for increase in life span for mice implanted intraperitoneally with P-388/FU Leukemia cell line at 150 mg/kg. Particulars: P388, ip, route intraperitoneal. The method in brief:
as §1

Experiment [11] deals with Mus musculus. The experiment is described as follows: The compound was tested for mean survival time for 15 mice implanted Intraperitoneally with P-388/FU Leukemia cell line at 150 mg/kg. Particulars: route intraperitoneal. The method in brief: as §3
Experiment [12] concerns Mus musculus. The experiment is described as follows: The compound was tested for increase in life span for mice implanted intraperitoneally with P-388/0 Leukemia cell line at 100 mg/kg. Particulars: P388, ip, route intraperitoneal. Summed up: as §1
Experiment [13] relates to Mus musculus. The experiment is described as follows: The compound was tested for change in weight for mice implanted intraperitoneally with P-388/0 Leukemia cell line at 67 mg/kg. Particulars: route intraperitoneal. The method in brief:
as §2

In experiment [14] the test system is Mus musculus. In words: The compound was tested for […] implanted Intraperitoneally with P-388/FU Leukemia cell line at 67 mg/kg. Particulars: route intraperitoneal.
Experiment [15] relates to Mus musculus. In words: The compound was tested for change in weight for mice implanted intraperitoneally with P-388/FU Leukemia cell line at 67 mg/kg. Particulars: route intraperitoneal. The method in brief: as §2
In experiment [16] the test system is Mus musculus. In words: The compound was tested for mean survival time for 15 mice implanted Intraperitoneally with P-388/0 Leukemia cell line at 67 mg/kg. Particulars: route intraperitoneal. Summed up:
as §3

Experiment [17] deals with Mus musculus. In words: The compound was tested for change in weight for mice implanted intraperitoneally with P-388/0 Leukemia cell line at 100 mg/kg. Particulars: route intraperitoneal. The method in brief: as §2
Experiment [18] has as its system Mus musculus. The experiment is described as follows: The compound was tested for increase in life span for mice implanted intraperitoneally with P-388/0 Leukemia cell line at 150 mg/kg. Particulars: P388, ip, route intraperitoneal. The method in brief:
as §1

The subject of experiment [19] is Mus musculus. In words: The compound was tested for mean survival time for 15 mice implanted Intraperitoneally with P-388/0 Leukemia cell line at 20 mg/kg. Particulars: route intraperitoneal. Summed up: as §3
Experiment [20] relates to Mus musculus. The experiment is described as follows: The compound was tested for increase in life span for mice implanted intraperitoneally with P-388/0 Leukemia cell line at 30 mg/kg. Particulars: P388, ip, route intraperitoneal. The method in brief: as §1
The subject of experiment [21] is Mus musculus. In words: The compound was tested for mean survival time for 15 mice implanted Intraperitoneally with P-388/FU Leukemia cell line at 20 mg/kg. Particulars: route intraperitoneal. Summed up:
as §3

Experiment [22] deals with Mus musculus. In words: The compound was tested for mean survival time for 15 mice implanted Intraperitoneally with P-388/0 Leukemia cell line at 30 mg/kg. Particulars: route intraperitoneal. The method in brief: as §3
The test system of experiment [23] is Mus musculus. In words: The compound was tested for change in weight for mice implanted intraperitoneally with P-388/FU Leukemia cell line at 40 mg/kg. Particulars: route intraperitoneal. Summed up:
(§4)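 Male BDF1 mice (six per group, average 22 g) given 1×10^6 P-388 cells ip on day 0. Drug dosed ip once daily for 5 consecutive days, starting 24 h after implantation, in 0.9% saline or, where insoluble, Emulphor 620. Percentage body-weight change recorded per dose group.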

The subject of experiment [24] is Mus musculus. In words: The compound was tested for change in weight for mice implanted intraperitoneally with P-388/FU Leukemia cell line at 30 mg/kg. Particulars: route intraperitoneal. The method in brief:
as §4

Experiment [25] deals with Mus musculus. In words: The compound was tested for mean survival time for 15 mice implanted Intraperitoneally with P-388/FU Leukemia cell line at 40 mg/kg. Particulars: route intraperitoneal. Summed up: as §3
The subject of experiment [26] is Mus musculus. The experiment is described as follows: The compound was tested for mean survival time for 15 mice implanted Intraperitoneally with P-388/FU Leukemia cell line at 30 mg/kg. Particulars: route intraperitoneal. Summed up:
as §3

For experiment [27], the system named is Mus musculus. In words: The compound was tested for change in weight for mice implanted intraperitoneally with P-388/0 Leukemia cell line at 20 mg/kg. Particulars: route intraperitoneal. The method in brief:
as §4

Experiment [28] concerns Mus musculus. In words: The compound was tested for increase in life span for mice implanted intraperitoneally with P-388/FU Leukemia cell line at 40 mg/kg. Particulars: P388, ip, route intraperitoneal. Summed up:
as §1

In experiment [29] the test system is Mus musculus. The experiment is described as follows: The compound was tested for increase in life span for mice implanted intraperitoneally with P-388/FU Leukemia cell line at 30 mg/kg. Particulars: P388, ip, route intraperitoneal. Summed up: as §1
The subject of experiment [30] is Mus musculus. In words: The compound was tested for change in weight for mice implanted intraperitoneally with P-388/FU Leukemia cell line at 20 mg/kg. Particulars: route intraperitoneal. The method in brief:
as §4

Experiment [31] deals with Mus musculus. The experiment is described as follows: The compound was tested for change in weight for mice implanted intraperitoneally with P-388/0 Leukemia cell line at 30 mg/kg. Particulars: route intraperitoneal. Summed up:
as §4

Experiment [32] relates to Mus musculus. The experiment is described as follows: The compound was tested for increase in life span for mice implanted intraperitoneally with P-388/FU Leukemia cell line at 20 mg/kg. Particulars: P388, ip, route intraperitoneal. The method in brief:
as §1

Experiment [33] concerns Mus musculus. The experiment is described as follows: The compound was tested for increase in life span for mice implanted intraperitoneally with P-388/0 Leukemia cell line at 20 mg/kg. Particulars: P388, ip, route intraperitoneal. The method in brief:
as §1

Molecules are shown by their SMILES.

Take `O=c1[nH]c(=O)n([C@H]2C[C@H](O)[C@@H](CO)O2)cc1F` [FLOXURIDINE]: the values for the ILS at 67 mg/kg in experiment [1] and in experiment [6] were 9% and 45%, respectively. In addition, the Weight change in experiment [2] is -10%; in experiment [3] it was -5%; in experiment [9], -10%; in experiment [13], -2%; in [15], -6%; in [17] it was -4%. The MST in experiment [4] worked out at 13 days; in experiment [5] it was 20 days; in experiment [8], 19 days; in [11], 13 days; in [14], 12 days; in [16], 16 days. For the same compound, the ILS at 100 mg/kg was found to be 18% in [7] and 73% in experiment [12]. Moreover, the ILS at 150 mg/kg was determined as 18% in [10] and 82% in experiment [18].

As to `O=c1[nH]cc(F)c(=O)[nH]1` [FLUOROURACIL], the MST is 16 days in experiment [19]; 10 days in experiment [21]; 17 days in [22]; 9 days in [25]; 9 days in experiment [26]. Besides, the ILS at 30 mg/kg in experiment [20] was 55%; in experiment [29], -18%. Moreover, the Weight change was -18% in [23]; -15% in experiment [24]; -5% in experiment [27]; -6% in [30]; -15% in [31]. The ILS at 40 mg/kg in experiment [28] is -18%. The ILS at 20 mg/kg in [32] was -9%; in experiment [33] it was 45%.

Source of the values: ChEMBL document CHEMBL1127405, “Synthesis and antitumor evaluation of bis[(pivaloyloxy)methyl] 2'-deoxy-5-fluorouridine 5'-monophosphate (FdUMP): a strategy to introduce nucleotides into cells” (J Med Chem, 1994).
